Here are results for three compounds from paper PMC4479701 (mBio, 2015).

The structures appear in SMILES notation. ≈ marks a conversion by molar mass, not a printed value.

Data set [1] relates to Candida spp. The data set is described as follows: In vitro susceptibility. The data set is classed as cell-based. The settings on record: most Candida spp. examined. The method in brief:
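Inoculum prepared per CLSI M27-A3. Plates incubated at 37°C with 5% CO2 for 24 to 96 h. MIC was the lowest concentration inhibiting 50% of growth versus the drug-free control. Minimum fungicidal concentration was also measured: serial dilutions from wells were plated on YPD agar, and MFC was the lowest concentration yielding three or fewer colonies (99% of inoculum killed).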

Data set [2] concerns C. neoformans. The data set can be described thus: Synergism assay. The data set is classed as cell-based.
Data set [3] deals with C. neoformans cells. The data set can be described thus: In vitro passages, development of resistance. The data set is classed as cell-based. The conditions noted are these: 15 days of in vitro passages (120 generations), 10^6 cells/ml; data not shown.
The test system of data set [4] is GlcCer synthesis in C. neoformans. The data set is described as follows: In vivo labeling with [3H]palmitate, TLC of GlcCer. The data set is classed as cell-based. The settings on record: [3H]palmitate labeling.
In data set [5] the test system is GlcCer synthesis in J774.16 cells. The data set is described as follows: Labeling of mammalian cells with [3H]palmitate, TLC of GlcCer. In kind it is cell-based, murine. The conditions noted are these: [3H]palmitate labeling, 6 h. The method in brief: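 J774.16 macrophages (5 × 10^6 cells/ml) adhered for 14 h in six-well plates. They were exposed for 4 h to test compound at the concentrations used for the fungal labeling, then given 30 µCi/ml [3H]palmitic acid for a further 2 h.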

The test system of data set [6] is C. neoformans cells. The data set can be described thus: In vitro killing assay. In kind it is cell-based. The method in brief:
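An overnight C. neoformans culture was washed in PBS and resuspended in HEPES-buffered YNB, pH 7.4. 2 × 10^4 cells were exposed to 1, 2 or 4 µg/ml test compound in 10 ml (0.4% DMSO final), at 37°C, 5% CO2, on a rotary shaker at 200 rpm. Aliquots taken at time points were diluted, plated on YPD, incubated 72 h at 30°C, and CFU counted.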

Data set [7] is described as follows: In vitro toxicity. The data set is classed as cell-based, murine. The settings on record: mouse, J774.16 macrophage cells. The method in brief:
(§1)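 J774.16 murine macrophages were kept in DMEM with 10% FBS and 1% pen-strep, and used until passage eight. At passage 7, 10^5 cells/well were allowed to adhere for 14 h. Test compound was then added at 0.1 to 100 µg/ml, with drug-free wells as controls. Incubation at 37°C, 5% CO2.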

Data set [8] deals with J774 cells. The data set can be described thus: In vitro toxicity. The data set is classed as cell-based, murine. The method in brief: as §1
In data set [9] the test system is C. neoformans. The data set can be described thus: Mouse model of cryptococcosis, intranasal infection. In kind it is in vivo, mouse (CBA/J). The conditions noted are these: 1.2 mg/kg/day i.p. In short, it runs like this:
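Mice (10 per group) were infected by nasal inoculation of 20 µl containing 5 × 10^5 C. neoformans. Test compound was given i.p. at 1.2 mg/kg/day in 100 µl PBS with 0.4% DMSO, starting 2 h after inoculation. Survival followed up to 60 days. Organs of survivors were homogenized in 10 ml PBS, diluted serially 1:10, plated on YPD, and incubated at 30°C for 72 h for CFU.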

Data set [10] concerns C. neoformans. The data set can be described thus: Mouse model of cryptococcosis, intravenous infection. In kind it is in vivo, mouse (CBA/J). The conditions noted are these: 8 mice per group, vehicle 7.0 ± 1.1.
Data set [11] deals with P. murina. The data set is described as follows: Murine pneumocystosis, corticosteroid-immunosuppressed. The data set is classed as in vivo, mouse (C3H/HeN). The settings on record: mice immunosuppressed with corticosteroids. The method in brief:
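Corticosteroid-immunosuppressed mice were infected with P. murina by cohousing with seed mice for 2 weeks. […] Treatment lasted 13 days. Lung homogenate slides were stained with Diff-Quik for trophic forms and cresyl echt violet for asci.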

Data set [12] has as its system P. murina. The data set can be described thus: Murine pneumocystosis, CD4-depleted. In kind it is in vivo, mouse (C3H/HeN). The conditions noted are these: 1.25 mg/kg/day. In short, it runs like this:
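Twelve mice were CD4-depleted with 300 µg GK 1.5 antibody i.p. on days 1, 3 and 7. They were infected by exposure to P. murina-infected mice, then given 100 µg GK 1.5 i.p. weekly for 6 weeks. Treatment followed at 1.25 or 12.5 mg/kg/day for 14 days, with GK 1.5 continued; controls received vehicle.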

The subject of data set [13] is C. albicans SC 5314. The data set can be described thus: Mouse model of invasive candidiasis. In kind it is in vivo, mouse (CBA/J). The conditions noted are these: after 21 days of infection; 1.2 mg/kg/day i.p.; 8 mice per group. In short, it runs like this: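 Female CBA/J mice, 8 weeks old (8 per group), were infected i.v. with 100 µl containing 10^5 C. albicans SC-5314. Test compound was given i.p. at 1.2 mg/kg/day in 100 µl PBS with 0.4% DMSO immediately after inoculation; untreated mice received vehicle. Survival was monitored. Organs of survivors were homogenized in 10 ml PBS, diluted tenfold, and plated on YPD at 30°C for 72 h for CFU.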

Data set [14] can be described thus: In vivo toxicity, blood work. Also on record: species or system mouse (CBA/J). The method in brief: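 Female CBA/J mice, 4 weeks old: five received 1.2 mg/kg/day test compound for 60 days, and three controls received a daily solvent injection. On day 60, blood was collected into one K2EDTA tube and one plain tube allowed to clot.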
Data set [15] concerns sphingolipids of C. neoformans. The data set can be described thus: Sphingolipid profiling by TLC and LC-MS. The conditions noted are these: LC-MS; D0 data not shown. In kind it is cell-based.
Data set [16] concerns C. neoformans. The data set can be described thus: Transmission electron microscopy, intracellular vesicles. In kind it is cell-based. The conditions noted are these: 4 µg/ml, 6 h; untreated 0.33 ± 0.36.
The test system of data set [17] is Cryptococcus neoformans. The data set can be described thus: In vitro susceptibility testing. The data set is classed as cell-based. The settings on record: Cryptococcus neoformans.

Turning to `O=C(NN=Cc1ccc(O)c(Br)c1)c1cccc(Br)c1` [D0, 3-bromo-N′-(3-bromo-4-hydroxybenzylidene) benzohydrazide], the in vitro susceptibility entry in data set [1] is “resistant”. In addition, the interaction category entry was “additive (additive effect, FIC = 1)” in data set [2] (combined with caspofungin); “highly synergistic” in data set [2] (combined with fluconazole); “additive (additive effect, FIC = 1)” in [2] (combined with tunicamycin). Besides, the development of resistance entry in [3] is given as “did not develop resistance”. In addition, in data set [4], the “synthesis of GlcCer” value was “significantly inhibited”. The “synthesis of mammalian GlcCer or other sphingolipids” value in data set [5] was “no significant changes”. Moreover, the type of killing result in [6] (time-kill assay, 37°C, 5% CO2, pH 7.4) is “time-dependent killing”. This compound also came in with a dead cells in [6] (within 24 h) of 100%. Besides, the EC50 (in general, the concentration at which the effect is half-maximal) at 48 h in [7] worked out at 50 µg/mL (≈ 126 µM). Moreover, in data set [8] (J774 EC50 versus MIC), the EC50/MIC80 selectivity index is on record as over 100. Besides, in [8] (macrophage cell line), the “selectivity index (EC50/MIC ratio)” value is over 50. For the same compound, the “brain tissue burden (CFU)” value in data set [9] is listed as “eradication of fungal cells”. Moreover, the “lung tissue burden (CFU)” value in [9] is “decrease of fungal load”. In [9] (up to 60 days, 10 mice per group), the “mice surviving C. neoformans infection” value is 70%. For the same compound, the “survival, days postinfection” value in data set [10] (1.2 mg/kg/day i.p.) was found to be 10.5 ± 4.2 days. In addition, the toxicity entry in data set [11] is on record as “some toxicity”; in [12], “no apparent signs of toxicity”. For the same compound, the survival entry in data set [12] is on record as “significantly improved survival”. In data set [13], this compound displayed a mice still alive of 75%. Moreover, the “all other blood parameters for liver and kidney function” value in [14] (after 60 days of treatment) was “normal”. In addition, the tolerability in animals entry in data set [14] (mouse, in vivo) was “well tolerated”. In addition, the “levels of C18 hydroxyceramide and its desaturated and methylated forms” value in data set [15] was “decreased”. For the same compound, the “numbers of vesicles per square micrometer of cell surface area” value in data set [16] is on record as 0.93 ± 0.54.
For the compound `C[C@@H]1[C@H](O)[C@@H](C)/C=C/C=C/C=C/C=C/C=C/C=C/C=C/[C@H](O[C@@H]2O[C@H](C)[C@@H](O)[C@H](N)[C@@H]2O)C[C@@H]2O[C@](O)(C[C@@H](O)C[C@@H](O)[C@H](O)CC[C@@H](O)C[C@@H](O)CC(=O)O[C@H]1C)C[C@H](O)[C@H]2C(=O)O` [amphotericin B, reference compound], the “survival, days postinfection” value in data set [10] (1.2 mg/kg/day i.p.) is 23.5 ± 6.5 days.
On to `OC(Cn1cncn1)(Cn1cncn1)c1ccc(F)cc1F` [fluconazole, reference compound], for which the MIC – broadly, the lowest concentration that inhibits growth of the organism – in [17] is over 64 µg/mL. In data set [10] (10 mg/kg/day i.p.), the “survival, days postinfection” value came out at 10 ± 2 days.
